In ChEMBL document CHEMBL2424550, “Discovery of cyclic sulfoxide hydroxyethylamines as potent and selective β-site APP-cleaving enzyme 1 (BACE1) inhibitors: structure based design and in vivo reduction of amyloid β-peptides” (Bioorg Med Chem Lett, 2013):

Experiments:
[1] = Clearance in mouse liver microsomes; type: ADME, Microsome; conditions: read-out: CLH
Method in brief: (§1)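 Compounds incubated at 37 °C with human or mouse liver microsomes.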

[2] = Drug level in APP51/16 transgenic female mouse blood at 100 umol/kg, po after 4 hrs; type: ADME, organism-based; conditions: whole blood, read-out: Drug uptake
Method in brief: (§2)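 APP51/16 transgenic mice received an oral suspension in water with 2% cremophor. Parent inhibitor measured 4 h post-dose in blood (nmol/mL) and brain (nmol/g).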

[3] = Apparent permeability of the compound in MDCK cells expressing human MDR1; type: ADME, cell-based, Canis lupus familiaris; conditions: dog
Method in brief: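 Apparent permeability (Papp, […]) measured across MDR1-MDCK cell monolayers transfected with human MDR1.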

[4] = Clearance in human liver microsomes; type: ADME, Microsome; conditions: read-out: CLH; method in brief: as §1
Brain [5] = assay: Drug level in APP51/16 transgenic female mouse brain at 100 umol/kg, po after 4 hrs; type: ADME, organism-based; conditions: in vivo; method in brief: as §2
[6] = Lipophilicity, log P of the compound; type: physicochemical; conditions: octanol/water
[7] = Dissociation constant, pKa of the compound; type: physicochemical
Method in brief: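 Measured by multi-wavelength UV spectroscopy across a linear pH gradient of 2–12 units.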

Brain [8] = assay: Drug level in APP51/16 transgenic male mouse brain at 60 umol/kg, po after 4 hrs; type: ADME, organism-based; conditions: in vivo
Method in brief: (§3)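 Inhibitor given orally to APP51/16 transgenic mice as a suspension in water with 2% cremophor; ritonavir (12.5 mg/kg po, 0.5 h before inhibitor) where noted. Blood concentration (nmol/mL) and brain concentration (nmol/g) determined 4 h after dosing.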

Brain [9] = assay: Drug level in APP51/16 transgenic male mouse brain at 180 umol/kg, po after 4 hrs; type: ADME, organism-based; conditions: in vivo; method in brief: as §3
Brain [10] = assay: Drug level in APP51/16 transgenic male mouse brain at 100 umol/kg, po after 4 hrs; type: ADME, organism-based; conditions: in vivo; method in brief: as §3
[11] = Drug level in APP51/16 transgenic male mouse blood at 100 umol/kg, po after 4 hrs; type: ADME, organism-based; conditions: whole blood, read-out: Drug uptake; method in brief: as §3
[12] = Drug level in APP51/16 transgenic male mouse blood at 180 umol/kg, po after 4 hrs; type: ADME, organism-based; conditions: whole blood, read-out: Drug uptake; method in brief: as §3
[13] = Drug level in APP51/16 transgenic male mouse blood at 60 umol/kg, po after 4 hrs; type: ADME, organism-based; conditions: whole blood, read-out: Drug uptake; method in brief: as §3
[14] = Clearance in mouse; type: ADME, organism-based; conditions: in vivo
[15] = Bioavailability in mouse; type: ADME, organism-based; conditions: in vivo

Row | SMILES | microsomal CLint [1] [µL/min/mg] | Papp [3] [×10⁻⁶ cm/s] | microsomal CLint [4] [µL/min/mg] | logP [6] | also measured
1 | COC[C@@H](Oc1cc(C[C@@H]2C[S@@+]([O-])C[C@H](N[C@H](C)c3cccc(C(C)(C)C)c3)[C@H]2O)cc(F)c1N)C(F)(F)F | 730 | 17 | 600 |  | concentration at 4 h [2]: 5400 nM; Drug uptake (Brain [5]): 0.7 nmol/g
2 | COC[C@@H](Oc1cc(C[C@@H]2C[S@@+]([O-])C[C@H](NCc3cccc(C(C)C)c3)[C@H]2O)cc(F)c1N)C(F)(F)F | 550 | 20 | 690 | 3.7 | concentration at 4 h [2]: 1600 nM; Drug uptake (Brain [5]): 0.2 nmol/g
3 | CC(C)(C)c1cccc(CN[C@H]2C[S@+]([O-])C[C@@H](Cc3cc(O)c(N)c(F)c3)[C@@H]2O)c1 |  | 9 |  |  | 
4 | COC[C@@H](Oc1cc(C[C@@H]2C[S+]([O-])C[C@H](N)[C@H]2O)cc(F)c1N)C(F)(F)F (stereo not given in full) | 180 |  | 190 |  | 
5 | CC(C)(C)c1cccc(CN[C@H]2CS(=O)(=O)C[C@@H](Cc3cc(F)c(N)c(OC(C(F)(F)F)C(F)(F)F)c3)[C@@H]2O)c1 |  | 4 |  | 5.1 | pKa [7]: 5.7
6 | COC[C@@H](Oc1cc(C[C@@H]2C[S@@+]([O-])C[C@H](NCc3cccc(C(C)(C)C)c3)[C@H]2O)cc(F)c1N)C(F)(F)F | 480 | 18 | 500 | 3.9 | Drug uptake (Brain [8]): 0.1 nmol/g; Drug uptake (Brain [9]): 0.7 nmol/g; Drug uptake (Brain [10]): 0.2 nmol/g; concentration at 4 h [11]: 1000 nM; concentration at 4 h [12]: 3800 nM; concentration at 4 h [13]: 300 nM
7 | COC[C@@H](Oc1cc(C[C@@H]2C[S@@+]([O-])C[C@H](NCc3cc(C(C)(C)C)ccc3F)[C@H]2O)cc(F)c1N)C(F)(F)F | 580 | 24 | 400 | 4.1 | 
8 | COC[C@@H](Oc1cc(C[C@@H]2C[S@@+]([O-])C[C@H](NCc3cnn(CC(C)(C)C)c3)[C@H]2O)cc(F)c1N)C(F)(F)F | 380 | 10 | 140 | 2.9 | 
9 | CC(C)(C)c1cccc(CN[C@H]2C[S@+]([O-])C[C@@H](Cc3cc(F)c(N)c(O[C@H](CO)C(F)(F)F)c3)[C@@H]2O)c1 |  | 16 |  | 3.7 | 
10 | CC(C)(C)c1cccc(CN[C@H]2C[S@+]([O-])C[C@@H](Cc3cc(F)c(N)c(OCC(F)(F)F)c3)[C@@H]2O)c1 |  | 19 |  | 4.3 | Drug uptake (Brain [8]): 0.4 nmol/g; Drug uptake (Brain [9]): 1.3 nmol/g; Drug uptake (Brain [10]): 0.7 nmol/g; concentration at 4 h [11]: 2600 nM; concentration at 4 h [12]: 6100 nM; concentration at 4 h [13]: 800 nM
11 | COC[C@@H](Oc1cc(C[C@@H]2C[S@@+]([O-])C[C@H](NCc3cc(C(C)(C)C)ccn3)[C@H]2O)cc(F)c1N)C(F)(F)F | 400 | 19 | 140 | 3.5 | 
12 | COC[C@@H](Oc1cc(C[C@@H]2C[S@@+]([O-])C[C@H](NCc3cc(CC(C)(C)C)on3)[C@H]2O)cc(F)c1N)C(F)(F)F | 510 | 19 | 580 | 3.1 | pKa [7]: 4.9
13 | COC[C@@H](Oc1cc(C[C@@H]2C[S@@+]([O-])C[C@H](NCc3cccc(C(C)(C)CO)c3)[C@H]2O)cc(F)c1N)C(F)(F)F | 210 | 10 | 80 | 3.4 | 
14 | COC[C@@H](Oc1cc(C[C@@H]2C[S@@+]([O-])C[C@H](NCc3cccc(OC(C)C)c3)[C@H]2O)cc(F)c1N)C(F)(F)F | 190 | 21 | 280 | 3.6 | 
15 | CC(C)(C)c1cccc(CN[C@H]2C[S@@+]([O-])C[C@@H](Cc3cc(F)c(N)c(OC(C(F)(F)F)C(F)(F)F)c3)[C@@H]2O)c1 |  | 11 |  | 4.9 | 
16 | COC[C@@H](Oc1cc(C[C@@H]2C[S@@+]([O-])C[C@H](NCc3cccc(C(C)(C)O)c3)[C@H]2O)cc(F)c1N)C(F)(F)F | 150 | 8 | 40 |  | 
17 | [2H]C([2H])(N[C@H]1C[S@+]([O-])C[C@@H](Cc2cc(F)c(N)c(O[C@H](COC)C(F)(F)F)c2)[C@@H]1O)c1cccc(C(C)(C)C)c1 | 530 | 19 | 600 |  | Drug uptake (Brain [8]): 0.1 nmol/g; concentration at 4 h [13]: 400 nM
18 | COc1cc(C[C@@H]2C[S@@+]([O-])C[C@H](NCc3cccc(C(C)(C)C)c3)[C@H]2O)cc(F)c1N |  | 22 |  | 3.5 | 
19 | CC(C)(C)c1cccc(CN[C@H]2C[S@+]([O-])C[C@@H](Cc3cc(F)c(N)c(OC(C(F)(F)F)C(F)(F)F)c3)[C@@H]2O)c1 |  | 18 |  | 5.2 | pKa [7]: 6.7; clearance [14]: 129 mL/min/kg; Drug uptake (Brain [9]): 0.8 nmol/g; bioavailability [15]: 14%; concentration at 4 h [12]: 900 nM
20 | COC[C@@H](Oc1cc(C[C@@H]2C[S@@+]([O-])C[C@H](NCc3cccc(OC(F)(F)F)c3)[C@H]2O)cc(F)c1N)C(F)(F)F | 180 | 31 | 300 | 3.7 | 
21 | [2H]C([2H])(N[C@H]1C[S@+]([O-])C[C@@H](Cc2cc(F)c(N)c(O[C@H](COC)C(F)(F)F)c2)[C@@H]1O)c1cccc(C(C)C)c1 | 660 |  | 600 | 3.7 | concentration at 4 h [2]: 1500 nM; Drug uptake (Brain [5]): 0.3 nmol/g
